Active and inactive are the calls of the source.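 Rule for the calls, unless noted: active = viability at or below 30% in both replicate assays; inconclusive = viability at or below 30% in just one of the two assays; inactive = the rest.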
Experiments:
[1] = reducers of endogenous Her2 protein level, primary screen, SKBR3 breast tumor cells, AlphaScreen, ATP viability (AID 461;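 active = Her2 level under about 52% in both replicate screens, with viability over 70% of control, limit read from the data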;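 for Her2 level: lower value means less Her2 protein in the cells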;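 for viability: percent of carrier control wells set as 100% viability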); conditions: 18-24 h, measured here: SKBR3 viability, ATP luminescence, at 10 µM
[2] = target: Receptor tyrosine-protein kinase erbB-2 (Homo sapiens) (UniProt P04626); test: as above; conditions: 18-24 h, at 10 µM, stronger effect = lower value
Sequence of Receptor tyrosine-protein kinase erbB-2 (Homo sapiens) (P04626 whole entry, looked up): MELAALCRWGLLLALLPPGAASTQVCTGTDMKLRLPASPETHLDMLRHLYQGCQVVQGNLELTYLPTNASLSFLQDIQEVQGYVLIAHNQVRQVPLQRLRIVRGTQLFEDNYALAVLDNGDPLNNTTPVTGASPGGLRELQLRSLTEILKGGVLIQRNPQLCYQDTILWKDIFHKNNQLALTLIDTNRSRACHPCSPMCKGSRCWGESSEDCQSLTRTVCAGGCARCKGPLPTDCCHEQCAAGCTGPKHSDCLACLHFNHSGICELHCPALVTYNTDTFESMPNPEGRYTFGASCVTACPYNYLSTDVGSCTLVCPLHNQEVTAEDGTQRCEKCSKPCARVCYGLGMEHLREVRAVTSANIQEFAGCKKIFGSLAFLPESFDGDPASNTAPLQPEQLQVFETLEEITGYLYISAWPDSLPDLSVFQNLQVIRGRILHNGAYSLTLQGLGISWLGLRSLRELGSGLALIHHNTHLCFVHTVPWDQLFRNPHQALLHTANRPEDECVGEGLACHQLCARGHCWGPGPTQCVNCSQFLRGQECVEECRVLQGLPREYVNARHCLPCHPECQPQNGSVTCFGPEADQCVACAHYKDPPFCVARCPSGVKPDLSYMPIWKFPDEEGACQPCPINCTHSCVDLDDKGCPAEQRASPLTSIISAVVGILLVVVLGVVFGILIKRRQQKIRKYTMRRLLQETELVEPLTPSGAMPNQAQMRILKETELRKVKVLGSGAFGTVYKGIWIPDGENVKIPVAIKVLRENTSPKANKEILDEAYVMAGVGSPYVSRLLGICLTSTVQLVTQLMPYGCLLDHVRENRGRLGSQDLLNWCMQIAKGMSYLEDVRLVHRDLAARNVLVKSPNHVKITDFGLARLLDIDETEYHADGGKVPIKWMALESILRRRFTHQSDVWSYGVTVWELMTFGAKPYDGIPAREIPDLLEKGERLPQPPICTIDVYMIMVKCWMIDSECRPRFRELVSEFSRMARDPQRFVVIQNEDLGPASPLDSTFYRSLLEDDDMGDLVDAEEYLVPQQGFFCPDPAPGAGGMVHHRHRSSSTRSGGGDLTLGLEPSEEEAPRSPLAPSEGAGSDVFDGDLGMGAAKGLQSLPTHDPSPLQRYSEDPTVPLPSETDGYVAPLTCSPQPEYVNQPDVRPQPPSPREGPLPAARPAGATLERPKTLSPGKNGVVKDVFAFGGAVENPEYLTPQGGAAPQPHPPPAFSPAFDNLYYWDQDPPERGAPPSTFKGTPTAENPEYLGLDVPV

[3] = SK-BR-3 cell growth inhibitors, pilot screen, 24 h, human (AID 572;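 active = viability at or below 10% of carrier control in both of two separate runs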;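 note: compound exposure lasted between 18 and 24 h rather than exactly 24 h; 100% = carrier-treated control wells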); conditions: SK-BR-3 viability, CellTiter-Glo luminescence, at 10 µM, stronger effect = lower value
[4] = HUVEC growth inhibition – cell-based, human, primary screen (AID 575); conditions: HUVEC proliferation, CellTiter-Glo luminescence, 72 h; at 10 µM; stronger effect = lower value;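 note: 100% = median of untreated cell wells with 0.1% DMSO on each plate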
How it was run: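 material = primary HUVEC, no more than 12 passages | input = 1250 cells per well | controls = vehicle and MePR control wells | measured by = CTG luminescence | times = 72 h compound incubation | format = collagen-coated 384-well format | read-out = % viability vs DMSO wells | doses = single 10 µM dose, 0.1% DMSO, from 5x medium stock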

[5] = growth inhibitors of H69AR lung tumor, primary screen, human, duplicate replicates (AID 580;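 active = viability at or under a set limit in both replicates, limit being median viability minus 3 SD, cut at about 48% in these data, passing the limit was not always enough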;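 note: 100% = mean luminescence of untreated wells and 0% = no signal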); conditions: H69AR lung tumor cells viability, ATP luminescence, 72 h; at 10 µM; stronger effect = lower value
[6] = reversal of MRP1-mediated doxorubicin resistance, pilot screen, H69AR cells, doxorubicin co-treatment (AID 601;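 active = viability loss from added drug above about 55%, and viability with drug at most 40%, in both replicates, limit read from the data, passing the limit was not always enough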); conditions: CellTiter-Glo, 72 h, at 10 µM; for differential viability (reversal): stronger effect = higher value
[7] = 384-well plate pilot, post-Golgi transport modulator project, inhibition of yeast transport mutant growth (AID 636; in the data active = inhibition above about 31%); conditions: absorbance 615 nm, about 18 h, stronger effect = higher value
[8] = growth suppression of yeast trafficking mutant, preliminary HTS, modulators of trafficking downstream of Golgi apparatus project, 1536-format plate, OD 615 nm (AID 637; in the data active = inhibition above about 30%); conditions: yeast transport mutant growth, absorbance 615 nm, 18 h; stronger effect = higher value
[9] = H69AR cells + 2 uM doxorubicin, measured here: viability with 2 uM doxorubicin, stronger effect = lower value
[10] = H69AR cells, compound alone cytotoxicity

Structure (SMILES) | viability [1] [%] | Her2 level [2] | viability [3] | viability [4] | viability [5] | differential viability (reversal) ([6]; H69AR cells + 2 uM doxorubicin) | viability [6, 9] [%] | viability [6, 10] [%] | inhibition [7] | inhibition [8]
CCOC(=O)c1c(C)n(C)c2ccc(O)c(S(=O)(=O)c3ccccc3)c12 | 91.5 | 80.5% (inactive) | 91.5% (inactive) | 103% (inactive) | 87.9% (inactive) | -1.07% (inactive) | 88.9 | 87.9 | -6.4% (inactive) | -1.31% (inactive)
O=c1[nH]c2ccc(S(=O)(=O)N3CCN(C4CCCCC4)CC3)cc2[nH]c1=O | 90.5 | 104% (inactive) | 90.5% (inactive) | 91.8% (inactive) | 103% (inactive) | 9.67% (inactive) | 93.7 | 103 | 0.92% (inactive) | -12.6% (inactive)
Clc1ccccc1OCCCCn1ccnc1 | 95 | 114% (inactive) | 95% (inactive) | 95.9% (inactive) | 83.7% (inactive) | 11.4% (inactive) | 72.3 | 83.7 | 2.34% (inactive) | -4.33% (inactive)
COCCN1CN(S(=O)(=O)c2ccccc2)c2nc3ccccc3nc21 | 101 | 93.5% (inactive) | 101% (inactive) | 109% (inactive) | 98% (inactive) | -2.97% (inactive) | 101 | 98 | -3.95% (inactive) | 13.6% (inactive)
COc1ccc(C2NC(c3ccc(OC)c(OC)c3OC)C(C)C(=O)C2C)c(OC)c1OC (stereo not given) | 99.5 | 88.5% (inactive) | 99.5% (inactive) | 99.7% (inactive) | 92.4% (inactive) | 7.84% (inactive) | 84.5 | 92.4 | -3.42% (inactive) | -2.22% (inactive)
COC(=O)c1cc2ccsc2n1CC(=O)N(C)c1ccccc1 | 89.5 | 94.5% (inactive) | 89.5% (inactive) | 90.2% (inactive) | 84.2% (inactive) | 0.29% (inactive) | 84 | 84.2 | 0.26% (inactive) | -1.83% (inactive)
CCOC(=O)NC(=O)CSc1nnnn1-c1ccc(Cl)cc1 | 86.5 | 94% (inactive) | 86.5% (inactive) | 104% (inactive) | 106% (inactive) | 20.4% (inactive) | 85.7 | 106 | -5.2% (inactive) | 0.48% (inactive)
O=C(CCCN1C(=O)c2ccccc2C1=O)N1CCC(c2ccccc2)C1 (stereo not given) | 110 | 108% (inactive) | 110% (inactive) | 114% (inactive) | 96.4% (inactive) | -1.44% (inactive) | 97.8 | 96.4 | -5% (inactive) | 0.33% (inactive)
CCCCc1nc2n[nH]c(N)c2c2c1CCCC2 | 138 | 96% (inactive) | 138% (inactive) | 59.9% (inactive) | 92.3% (inactive) | 6.68% (inactive) | 85.6 | 92.3 | -5.47% (inactive) | -0.82% (inactive)
CCCc1cc(C(=O)Nc2ccccc2C(=O)OC)no1 | 89.5 | 109% (inactive) | 89.5% (inactive) | 64.7% (inactive) | 89.3% (inactive) | 7.36% (inactive) | 82 | 89.3 | 4.1% (inactive) | 14.5% (inactive)
CCn1c(CCC(=O)Nc2nc3c(s2)CCCC3)nc2cc(S(=O)(=O)N(C)C)ccc21 | 89.5 | 80% (inactive) | 89.5% (inactive) | 59.9% (inactive) | 85.4% (inactive) | 18.7% (inactive) | 66.7 | 85.4 | 5.27% (inactive) | -3.11% (inactive)
CC(C)Cc1n[nH]c(=O)[nH]1 | 118 | 115% (inactive) | 118% (inactive) | 93.9% (inactive) | 98.4% (inactive) | 9.75% (inactive) | 88.7 | 98.4 | -6.93% (inactive) | -9.84% (inactive)
CCCOc1ccccc1NC(=O)c1ccc(N)cc1 | 95 | 84% (inactive) | 95% (inactive) | 100% (inactive) | 98.2% (inactive) | 7.58% (inactive) | 90.6 | 98.2 | -5.53% (inactive) | -2.17% (inactive)
CCn1cc(C(=O)N2CCN(C(=O)c3ccco3)CC2)c2cc(OC)c(OC)cc2c1=O | 95 | 84% (inactive) | 95% (inactive) | 91.3% (inactive) | 98.1% (inactive) | 0.175% (inactive) | 97.9 | 98.1 | -4.61% (inactive) | -2.36% (inactive)
O=S(=O)(Nc1cccnc1)c1ccc2c(c1)OCCO2 | 91.5 | 92% (inactive) | 91.5% (inactive) | 99.7% (inactive) | 104% (inactive) | 12.1% (inactive) | 91.9 | 104 | -6.97% (inactive) | 3.17% (inactive)
CCOc1ccc2c(O)csc2c1 | 90.5 | 116% (inactive) | 90.5% (inactive) | 96.2% (inactive) | 95.9% (inactive) | 2.28% (inactive) | 93.7 | 95.9 | 0.13% (inactive) | 2.17% (inactive)

Structure (SMILES) | viability [1] [%] | Her2 level [2] | viability [3] | viability [4] | viability [5] | differential viability (reversal) ([6]; H69AR cells + 2 uM doxorubicin) | viability [6, 9] [%] | viability [6, 10] [%] | inhibition [7] | inhibition [8]
CC(C)(C)OC(=O)N1CCOCCOCCN(C(=O)OC(C)(C)C)CCOCCOCC1 | 97.5 | 112% (inactive) | 97.5% (inactive) | 83% (inactive) | 93.4% (inactive) | -2.94% (inactive) | 96.4 | 93.4 | -3.16% (inactive) | 5.74% (inactive)
Cc1sc2nc(SCc3nc4ccccc4[nH]3)n(Cc3ccco3)c(=O)c2c1C | 96.5 | 92.5% (inactive) | 96.5% (inactive) | 91.7% (inactive) | 84.6% (inactive) | 8.02% (inactive) | 76.6 | 84.6 | -0.13% (inactive) | -1.8% (inactive)
CC(C)(C)c1cc(NS(=O)(=O)c2ccc3c(c2)OCCO3)on1 | 131 | 88% (inactive) | 131% (inactive) | 98.1% (inactive) | 89.6% (inactive) | -3.41% (inactive) | 93 | 89.6 | -1.3% (inactive) | 5.24% (inactive)
COc1ccc(CCn2c(N)c(C#N)c3nc4ccccc4nc32)cc1OC | 64 | 82.5% (inactive) | 64% (inactive) | 94.3% (inactive) | 90.4% (inactive) | 0.84% (inactive) | 89.6 | 90.4 | -1.45% (inactive) | 7.87% (inactive)
Cc1ccc(-n2ncc3c(N4CCN(c5ccc(F)cc5)CC4)ncnc32)c(C)c1 | 87.5 | 94.5% (inactive) | 87.5% (inactive) | 91.8% (inactive) | 71.4% (inactive) | 31.8% (inactive) | 39.6 | 71.4 | 0.26% (inactive) | -3.55% (inactive)
Cc1ccc(-c2nnc(SC(C)C#N)n2N)cc1 (stereo not given) | 108 | 83% (inactive) | 108% (inactive) | 88.5% (inactive) | 92.3% (inactive) | 9.2% (inactive) | 83.1 | 92.3 | -5.68% (inactive) | 4.44% (inactive)
CCOC(=O)CSc1nc2ccccc2n1CC(=O)N1CCN(c2ccccc2)CC1 | 93.5 | 99.5% (inactive) | 93.5% (inactive) | 87.2% (inactive) | 89.9% (inactive) | 2.73% (inactive) | 87.1 | 89.9 | -1.3% (inactive) | -4.92% (inactive)
CCOC(=O)CNC(=O)Cn1cnc2c(nnn2-c2cccc(Cl)c2)c1=O | 82.5 | 109% (inactive) | 82.5% (inactive) | 105% (inactive) | 107% (inactive) | -1.7% (inactive) | 108 | 107 | -0.53% (inactive) | -6.83% (inactive)
O=C1OC(N2CCN(c3ccccn3)CC2)c2ccccc21 (stereo not given) | 94 | 80.5% (inactive) | 94% (inactive) | 105% (inactive) | 96.8% (inactive) | 7.36% (inactive) | 89.4 | 96.8 | -4.53% (inactive) | 1.48% (inactive)
COc1ccc(-c2c(=O)n(OCc3ccccn3)c3ccccc3[n+]2[O-])cc1OC | 105 | 98% (inactive) | 105% (inactive) | 87.6% (inactive) | 89.2% (inactive) | -2.4% (inactive) | 91.6 | 89.2 | -4% (inactive) | -3.65% (inactive)
O=C1COc2ccc(C(=O)COC(=O)CCc3ccc(S(=O)(=O)N4CCOCC4)cc3)cc2N1 | 105 | 98% (inactive) | 105% (inactive) | 80.3% (inactive) | 79% (inactive) | -10.4% (inactive) | 89.4 | 79 | 2.69% (inactive) | 1.67% (inactive)
COc1ccc2c(=O)c3c(=O)n(Cc4ccco4)c(-c4cc(OC)c(OC)c(OC)c4)nc3oc2c1 | 67 | 82.5% (inactive) | 67% (inactive) | 67.9% (inactive) | 36.1% (active) | -1.67% (inactive) | 37.8 | 36.1 | -2.53% (inactive) | -10% (inactive)
O=C(CSc1nc(O)cc(=O)n1-c1ccccc1)N1CCCCC1 | 100 | 77% (inactive) | 100% (inactive) | 80.8% (inactive) | 98.8% (inactive) | 2.4% (inactive) | 96.4 | 98.8 | -6.44% (inactive) | 3.97% (inactive)
O=C(CC(Cc1ccccc1)C(=O)O)NCCc1ccc2c(c1)OCO2 (stereo not given) | 90.5 | 122% (inactive) | 90.5% (inactive) | 92% (inactive) | 100% (inactive) | 19.3% (inactive) | 80.8 | 100 | -3.82% (inactive) | -7.17% (inactive)
CCC12CN3CC(CC)(CN(C1)C3c1ccc(OC(C)C)cc1)C2=O (stereo not given) | 94 | 92% (inactive) | 94% (inactive) | 110% (inactive) | 105% (inactive) | 10.7% (inactive) | 94.6 | 105 | -3.78% (inactive) | -0.95% (inactive)
CCc1nc(N[C@@H](Cc2c[nH]c3ccccc23)C(=O)O)c2oc3ccccc3c2n1 | 100 | 81% (inactive) | 100% (inactive) | 71.7% (inactive) | 82.1% (inactive) | -14.6% (inactive) | 96.7 | 82.1 | -5.07% (inactive) | -3.44% (inactive)
